# Assay results from different studies.
# Target: Dual specificity protein kinase CLK4 (CLK4, Homo sapiens, UniProt Q9HAZ1)
Compound,observed,method,concentration,remaining binding [%]
CNCc1ccccc1-c1csc([C@@H](C)Nc2nc(C)nc3cc(OC)c(OC)cc23)c1,cell-free assay,competition with immobilised ligand,1 µM,100
COc1ccnn2ncc(-c3ccnc(N(C)C)n3)c12,binding,,1 µM,4.2
O=C(Nc1c[nH]nc1C(=O)NC1CCNCC1)c1cc(F)cc(F)c1,binding,competition with immobilised ligand,1 µM,75
Cc1cnn2ncc(-c3ccnc(N(C)C)n3)c2c1,binding,,1 µM,9.7
O=C(N1CCS(=O)(=O)CC1)N1C[C@H](c2ccc(OC(F)(F)F)cc2)C[C@H](c2nc(C3CC3)no2)C1,cell-free assay,competition with immobilised ligand,1 µM,100
CCN1CCN(Cc2ccc(C(=O)Nc3ccc(C)c(Oc4ccc5c(c4)CC(=O)N5)c3)cc2C(F)(F)F)CC1,binding,competition with immobilised ligand,1 µM,94
c1cnn2ncc(-c3ccnc(N4CCC45COC5)n3)c2c1,binding,,1 µM,6.2
FC(F)(F)Oc1cccc(-c2cnc3ccc(-c4ccncc4)nn23)c1,cell-free assay,competition with immobilised ligand,5 µM,7.8
CN(C)c1nccc(-c2cnn3ncccc23)n1,binding,,1 µM,5.9
O=C1NC(c2ccccn2)Sc2ccccc21 (stereo not shown),cell-free assay,competition with immobilised ligand,1 µM,97
COc1ncc2cc3ccccc3nc2c1C#N,cell-free assay,competition with immobilised ligand,5 µM,86
Cc1c(C(=O)O)cc(-c2ccc(C3CCNCC3)cc2)c2ccc(-c3ccc(C(F)(F)F)cc3)cc12,binding,competition with immobilised ligand,1 µM,100
N[C@H]1CCN(c2nccc(-c3cnn4ncccc34)n2)C1,binding,,1 µM,22
c1cncc(-c2cccc(Nc3nccc(NC4CCCCC4)n3)c2)c1,binding,competition with immobilised ligand,10 µM,1
O=C(NCCCN1CCOCC1)c1ccc(Nc2ncc(Cl)c(-c3ccc(Cl)s3)n2)cc1,binding,competition with immobilised ligand,1 µM,1.6
Cn1cc(Cl)c2c(Oc3c(F)cc(Nc4cc(Cl)nc(N)n4)cc3F)ccnc21,cell-free assay,competition with immobilised ligand,0.1 µM,100
COc1cnc(Nc2cccc(S(N)(=O)=O)c2)nc1N1CCN(c2ccccc2)C(=O)C1,binding,competition with immobilised ligand,1 µM,93
O=C(c1ccc(Nc2nccc(-c3cc4ccccc4s3)n2)cc1)N1CCC(N2CCCC2)CC1,binding,competition with immobilised ligand,1 µM,27
C[C@@H]1CCN(c2nccc(-c3cnn4ncccc34)n2)C1,binding,,1 µM,12
O=C(c1ccc(Nc2ncc(Cl)c(-c3ccc(Cl)s3)n2)cc1)N1CCC(N2CCCC2)CC1,binding,competition with immobilised ligand,1 µM,2.1
Cc1noc([C@H]2C[C@@H](c3ccc(C(F)(F)F)cc3)CN(C(=O)N3CCS(=O)(=O)C3)C2)n1,cell-free assay,competition with immobilised ligand,1 µM,83
CN(c1nccc(-c2cnn3ncccc23)n1)C1CC1,binding,,1 µM,70
